Measured values taken from ChEMBL document CHEMBL4152290, “1H-Benzo[d]imidazoles and 3,4-dihydroquinazolin-4-ones: Design, synthesis and antitubercular activity” (Eur J Med Chem, 2018).
≈ marks a conversion by molar mass, not a printed value.

How the values were obtained:
Format in all cases: functional
[1] = test system: Mycobacterium tuberculosis; assay: Antitubercular activity against isoniazid/ethambutol-resistant Mycobacterium tuberculosis isolate CDCT27 harboring katG mutant gene after 7 days by resazurin dye based assay
Outline: (§1)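 Resazurin microtiter MIC in 7H9 with 10% ADC. Two-fold dilutions from 1 mg/mL DMSO stocks span 25.0–0.05, 10.0–0.02 or 0.02–0.0004 µg/mL, with 2.5% DMSO final. Inoculum is bead-declumped culture grown in 7H9/10% OADC/0.05% Tween 80, diluted to OD600 0.006. Plates run 7 days at 37 °C, then 0.01% resazurin for 48 h. MIC is the lowest concentration preventing the blue-to-pink change. Three independent tests.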

[2] = test system: Mycobacterium tuberculosis; assay: Antitubercular activity against Mycobacterium tuberculosis isolate CDCT28 harboring rpoB mutant gene after 7 days by resazurin dye based assay; outline: as §1
[3] = test system: Mycobacterium tuberculosis; assay: Antitubercular activity against multidrug-resistant Mycobacterium tuberculosis isolate CDCT16 harboring rpoB/katG/inhA mutant gene after 7 days by resazurin dye based assay; outline: as §1
[4] = test system: Mycobacterium tuberculosis; assay: Antitubercular activity against multidrug-resistant Mycobacterium tuberculosis isolate CDCT10 harboring rpoB/katG mutant gene after 7 days by resazurin dye based assay; outline: as §1

Compound | MIC [1] [µM] | MIC [2] [µM] | MIC [3] [µM] | MIC [4] [µM]
CC1CCC(NC(=O)CSc2nc3ccccc3c(=O)[nH]2)CC1 (configuration not stated) | 0.12 (≈ 0.0398 µg/mL) | 0.24 (≈ 0.0795 µg/mL) | 0.48 (≈ 0.159 µg/mL) | 0.24 (≈ 0.0795 µg/mL)
CC1CCCC(NC(=O)CSc2nc3ccccc3c(=O)[nH]2)C1 (configuration not stated) | 0.24 (≈ 0.0795 µg/mL) | 0.93 (≈ 0.308 µg/mL) | 0.9 (≈ 0.298 µg/mL) | 0.94 (≈ 0.312 µg/mL)
C[C@H]1CC[C@H](NC(=O)CSc2nc3ccccc3c(=O)[nH]2)CC1 | 0.12 (≈ 0.0398 µg/mL) | 0.12 (≈ 0.0398 µg/mL) | 0.24 (≈ 0.0795 µg/mL) | 0.12 (≈ 0.0398 µg/mL)
O=C(CSc1nc2ccccc2c(=O)[nH]1)NC1CCCCCC1 | 0.24 (≈ 0.0795 µg/mL) | 0.48 (≈ 0.159 µg/mL) | 0.93 (≈ 0.308 µg/mL) | 0.48 (≈ 0.159 µg/mL)
O=C(CSc1nc2ccccc2c(=O)[nH]1)NCC1CCCCC1 | 0.48 (≈ 0.159 µg/mL) | 0.93 (≈ 0.308 µg/mL) | 0.93 (≈ 0.308 µg/mL) | 0.93 (≈ 0.308 µg/mL)
CC1CCCCC1NC(=O)CSc1nc2ccccc2c(=O)[nH]1 (configuration not stated) | 0.96 (≈ 0.318 µg/mL) | 1.9 (≈ 0.63 µg/mL) | 3.9 (≈ 1.29 µg/mL) | 0.95 (≈ 0.315 µg/mL)
NNC(=O)c1ccncc1 [ISONIAZID] | 182.3 (≈ 25 µg/mL) | 2.84 (≈ 0.389 µg/mL) | >729.2 | 45.6 (≈ 6.25 µg/mL)
O=C(CSc1nc2ccccc2c(=O)[nH]1)NC1CCCCC1 | 0.25 (≈ 0.0794 µg/mL) | 0.5 (≈ 0.159 µg/mL) | 0.97 (≈ 0.308 µg/mL) | 0.5 (≈ 0.159 µg/mL)
